ChEMBL document CHEMBL1287651, “Synthesis and in vitro antibacterial activity of fluoroquinolone derivatives containing 3-(N'-alkoxycarbamimidoyl)-4-(alkoxyimino) pyrrolidines” (2010)
Values after ≈ are worked out from the molar mass of the structure shown.

Tests used:
Assay type in all cases: functional
[1] = tested on: Klebsiella pneumoniae; test: Antibacterial activity against Klebsiella pneumoniae 09-23 after 18 to 24 hrs by twofold serial dilution method
How it was run: (§1)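 MIC determined by the standard twofold serial dilution method on agar media, screening against Gram-positive and Gram-negative strains. Levofloxacin and gemifloxacin were run alongside as reference drugs.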

[2] = tested on: Pseudomonas aeruginosa; test: Antibacterial activity against Pseudomonas aeruginosa 09-32 after 18 to 24 hrs by twofold serial dilution method; how it was run: as §1
[3] = tested on: Enterococcus faecium; test: Antibacterial activity against Enterococcus faecium 08-7 after 18 to 24 hrs by twofold serial dilution method; how it was run: as §1
[4] = tested on: Staphylococcus aureus; test: Antibacterial activity against methicillin-resistant Staphylococcus aureus 08-1 after 18 to 24 hrs by twofold serial dilution method
How it was run: (§2)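 Standard twofold serial agar dilution method on agar media for MIC determination. Screened against representative Gram-positive and Gram-negative strains. Levofloxacin and GMFX served as control drugs.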

[5] = tested on: Pseudomonas aeruginosa; test: Antibacterial activity against Pseudomonas aeruginosa 09-35 after 18 to 24 hrs by twofold serial dilution method; how it was run: as §1
[6] = tested on: Staphylococcus aureus; test: Antibacterial activity against methicillin-sensitive Staphylococcus aureus 08-2 after 18 to 24 hrs by twofold serial dilution method; how it was run: as §2
[7] = tested on: Escherichia coli; test: Antibacterial activity against Escherichia coli 08-21 after 18 to 24 hrs by twofold serial dilution method; how it was run: as §1
[8] = tested on: Klebsiella pneumoniae; test: Antibacterial activity against Klebsiella pneumoniae 09-22 after 18 to 24 hrs by twofold serial dilution method; how it was run: as §1
[9] = tested on: Streptococcus pneumoniae; test: Antibacterial activity against Streptococcus pneumoniae 08-2 after 18 to 24 hrs by twofold serial dilution method; how it was run: as §1
[10] = tested on: Pseudomonas aeruginosa; test: Antibacterial activity against Pseudomonas aeruginosa 09-34 after 18 to 24 hrs by twofold serial dilution method; how it was run: as §1
[11] = tested on: Escherichia coli; test: Antibacterial activity against Escherichia coli 08-22 after 18 to 24 hrs by twofold serial dilution method; how it was run: as §1
[12] = tested on: Streptococcus pneumoniae; test: Antibacterial activity against Streptococcus pneumoniae 08-4 after 18 to 24 hrs by twofold serial dilution method; how it was run: as §1
[13] = tested on: Staphylococcus aureus; test: Antibacterial activity against Staphylococcus aureus ATCC […] after 18 to 24 hrs by twofold serial dilution method; how it was run: as §1
[14] = tested on: Enterococcus faecalis; test: Antibacterial activity against Enterococcus faecalis 08-12 after 18 to 24 hrs by twofold serial dilution method; how it was run: as §1
[15] = tested on: Staphylococcus epidermidis; test: Antibacterial activity against methicillin-resistant Staphylococcus epidermidis 09-2 after 18 to 24 hrs by twofold serial dilution method; how it was run: as §2
[16] = tested on: Pseudomonas aeruginosa; test: Antibacterial activity against Pseudomonas aeruginosa ATCC 27853 after 18 to 24 hrs by twofold serial dilution method; how it was run: as §1
[17] = tested on: Enterococcus faecalis; test: Antibacterial activity against Enterococcus faecalis 08-10 after 18 to 24 hrs by twofold serial dilution method; how it was run: as §1
[18] = tested on: Staphylococcus epidermidis; test: Antibacterial activity against methicillin-resistant Staphylococcus epidermidis 09-4 after 18 to 24 hrs by twofold serial dilution method; how it was run: as §2
[19] = tested on: Escherichia coli; test: Antibacterial activity against Escherichia coli ATCC 25922 after 18 to 24 hrs by twofold serial dilution method; how it was run: as §1
[20] = tested on: Staphylococcus epidermidis; test: Antibacterial activity against methicillin-resistant Staphylococcus epidermidis 09-3 after 18 to 24 hrs by twofold serial dilution method; how it was run: as §2
[21] = tested on: Klebsiella pneumoniae; test: Antibacterial activity against Klebsiella pneumoniae 09-21 after 18 to 24 hrs by twofold serial dilution method; how it was run: as §1
[22] = tested on: Pseudomonas aeruginosa; test: Antibacterial activity against Pseudomonas aeruginosa 09-33 after 18 to 24 hrs by twofold serial dilution method; how it was run: as §1
[23] = tested on: Staphylococcus epidermidis; test: Antibacterial activity against methicillin-sensitive Staphylococcus epidermidis 09-3 after 18 to 24 hrs by twofold serial dilution method; how it was run: as §2
[24] = tested on: Enterococcus faecium; test: Antibacterial activity against Enterococcus faecium 08-2 after 18 to 24 hrs by twofold serial dilution method; how it was run: as §1
[25] = tested on: Staphylococcus epidermidis; test: Antibacterial activity against methicillin-sensitive Staphylococcus epidermidis 09-6 after 18 to 24 hrs by twofold serial dilution method; how it was run: as §2

SMILES | MIC [1] [µg/mL] | MIC [2] [µg/mL] | MIC [3] [µg/mL] | MIC [4] [µg/mL] | MIC [5] [µg/mL] | MIC [6] [µg/mL] | MIC [7] [µg/mL] | MIC [8] [µg/mL] | MIC [9] [µg/mL] | MIC [10] [µg/mL] | MIC [11] [µg/mL] | MIC [12] [µg/mL] | MIC [13] [µg/mL] | MIC [14] [µg/mL] | MIC [15] [µg/mL] | MIC [16] [µg/mL] | MIC [17] [µg/mL] | MIC [18] [µg/mL] | MIC [19] [µg/mL] | MIC [20] [µg/mL] | also measured
CCO/N=C1\CN(c2c(F)cc3c(=O)c(C(=O)O)cn(C4CC4)c3c2OC)CC1/C(N)=N\OCC (stereo not given) | 64 (≈ 131 µM) | 64 (≈ 131 µM) | 64 (≈ 131 µM) | 64 (≈ 131 µM) | 64 (≈ 131 µM) | 64 (≈ 131 µM) | 64 (≈ 131 µM) | 32 (≈ 65.4 µM) | 64 (≈ 131 µM) | 64 (≈ 131 µM) | 64 (≈ 131 µM) | 1 (≈ 2.04 µM) | 0.5 (≈ 1.02 µM) | 64 (≈ 131 µM) | 0.5 (≈ 1.02 µM) | 16 (≈ 32.7 µM) | 64 (≈ 131 µM) | 1 (≈ 2.04 µM) | 16 (≈ 32.7 µM) | 1 (≈ 2.04 µM) | MIC [21]: 64 µg/mL (≈ 131 µM); MIC [22]: 64 µg/mL (≈ 131 µM); MIC [23]: 0.5 µg/mL (≈ 1.02 µM); MIC [24]: 64 µg/mL (≈ 131 µM); MIC [25]: 0.5 µg/mL (≈ 1.02 µM)
CO/N=C1\CN(c2c(F)cc3c(=O)c(C(=O)O)cn(C4CC4)c3c2OC)CC1/C(N)=N\OC (stereo not given) | > 128 | 128 (≈ 277 µM) | > 128 | 0.25 (≈ 0.542 µM) | 128 (≈ 277 µM) | 0.125 (≈ 0.271 µM) | > 128 | 2 (≈ 4.33 µM) | 8 (≈ 17.3 µM) | > 128 | > 128 | 0.25 (≈ 0.542 µM) | 0.125 (≈ 0.271 µM) | > 128 | 0.25 (≈ 0.542 µM) | 64 (≈ 139 µM) | > 128 | 0.25 (≈ 0.542 µM) | 128 (≈ 277 µM) | 0.25 (≈ 0.542 µM) | MIC [21]: > 128 µg/mL; MIC [22]: > 128 µg/mL; MIC [23]: 0.125 µg/mL (≈ 0.271 µM); MIC [24]: > 128 µg/mL; MIC [25]: 0.25 µg/mL (≈ 0.542 µM)
CCO/N=C1\CN(c2c(F)cc3c(=O)c(C(=O)O)cn(C4CC4)c3c2OC)CC1/C(N)=N\OC (stereo not given) | > 128 | > 128 | > 128 | 0.25 (≈ 0.526 µM) | > 128 | 0.25 (≈ 0.526 µM) | > 128 | 4 (≈ 8.41 µM) | 4 (≈ 8.41 µM) | > 128 | > 128 | 4 (≈ 8.41 µM) | 0.5 (≈ 1.05 µM) | 0.5 (≈ 1.05 µM) | 0.5 (≈ 1.05 µM) | > 128 | 0.25 (≈ 0.526 µM) | 0.125 (≈ 0.263 µM) | > 128 | 0.125 (≈ 0.263 µM) | MIC [21]: > 128 µg/mL; MIC [22]: > 128 µg/mL; MIC [23]: 0.25 µg/mL (≈ 0.526 µM); MIC [24]: > 128 µg/mL; MIC [25]: 0.25 µg/mL (≈ 0.526 µM)
CCO/N=C(/N)C1CN(c2c(F)cc3c(=O)c(C(=O)O)cn(C4CC4)c3c2F)C/C1=N\OC (stereo not given) | > 128 | > 128 | > 128 | 0.06 (≈ 0.129 µM) | > 128 | 0.06 (≈ 0.129 µM) | > 128 | 2 (≈ 4.32 µM) | 32 (≈ 69 µM) | > 128 | > 128 | 1 (≈ 2.16 µM) | 0.06 (≈ 0.129 µM) | > 128 | 0.06 (≈ 0.129 µM) | > 128 | > 128 | 0.06 (≈ 0.129 µM) | > 128 | 0.06 (≈ 0.129 µM) | MIC [21]: > 128 µg/mL; MIC [22]: > 128 µg/mL; MIC [23]: 0.06 µg/mL (≈ 0.129 µM); MIC [24]: > 128 µg/mL; MIC [25]: 0.06 µg/mL (≈ 0.129 µM)
CO/N=C1\CN(c2nc3c(cc2F)c(=O)c(C(=O)O)cn3C2CC2)CC1/C(N)=N\O (stereo not given) | > 128 | 8 (≈ 19.1 µM) | > 128 | 128 (≈ 306 µM) | > 128 | 1 (≈ 2.39 µM) | > 128 | 32 (≈ 76.5 µM) | 2 (≈ 4.78 µM) | 8 (≈ 19.1 µM) | > 128 | 2 (≈ 4.78 µM) | 1 (≈ 2.39 µM) | 4 (≈ 9.56 µM) | 1 (≈ 2.39 µM) | 4 (≈ 9.56 µM) | > 128 | 2 (≈ 4.78 µM) | 128 (≈ 306 µM) | 1 (≈ 2.39 µM) | MIC [21]: > 128 µg/mL; MIC [22]: 8 µg/mL (≈ 19.1 µM); MIC [23]: 128 µg/mL (≈ 306 µM); MIC [24]: > 128 µg/mL; MIC [25]: 128 µg/mL (≈ 306 µM)
CCO/N=C(/N)C1CN(c2c(F)cc3c(=O)c(C(=O)O)cn(CC)c3c2F)C/C1=N\OC (stereo not given) | > 128 | > 128 | > 128 | 0.25 (≈ 0.554 µM) | > 128 | 0.25 (≈ 0.554 µM) | > 128 | 1 (≈ 2.22 µM) | 16 (≈ 35.4 µM) | > 128 | > 128 | 0.5 (≈ 1.11 µM) | 0.125 (≈ 0.277 µM) | > 128 | 0.5 (≈ 1.11 µM) | > 128 | > 128 | 0.125 (≈ 0.277 µM) | > 128 | 0.125 (≈ 0.277 µM) | MIC [21]: > 128 µg/mL; MIC [22]: > 128 µg/mL; MIC [23]: 0.25 µg/mL (≈ 0.554 µM); MIC [24]: > 128 µg/mL; MIC [25]: 0.25 µg/mL (≈ 0.554 µM)
